In brackets after ≈: the same amount, converted by molar mass.
How the values were obtained:
Salmonella typhimurium = experiment: Antibacterial activity against Salmonella enterica serovar Typhimurium LT2 after 14 to 16 hrs by broth dilution method; format: functional, Salmonella enterica subsp. enterica serovar Typhimurium
Escherichia coli [1] = experiment: Antibacterial activity against Escherichia coli K12 after 14 to 16 hrs by broth dilution method; format: functional
Escherichia coli [2] = experiment: Antibacterial activity against Escherichia coli K10 after 14 to 16 hrs by broth dilution method; format: functional
Escherichia coli [3] = experiment: Antibacterial activity against Escherichia coli C921-61 after 14 to 16 hrs by broth dilution method; format: functional
Escherichia coli [4] = experiment: Antibacterial activity against Escherichia coli N818 delta acrA mutant assessed as inhibition of AcrAB efflux pump after 14 to 16 hrs by broth dilution method; format: functional
In short: (§1)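 CLSI broth dilution in cation-adjusted Mueller-Hinton broth with serial twofold dilutions, with or without spermine or spermidine added. Overnight cultures were diluted in saline to OD600 0.1–0.12, and about 10^5 CFU were inoculated. Incubation was 14–16 h at 37°C. MIC was confirmed in three independent experiments. E. coli acrA mutants were tested with 1 mM spermine; P. aeruginosa isolates with 1 mM spermine or 20 mM spermidine.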

Staphylococcus aureus [5] = experiment: Antibacterial activity against Staphylococcus aureus ATCC 3556 after 14 to 16 hrs by broth dilution method; format: functional
Staphylococcus aureus [6] = experiment: Antibacterial activity against Staphylococcus aureus Mu50 after 14 to 16 hrs by broth dilution method; format: functional
Staphylococcus aureus [7] = experiment: Antibacterial activity against Staphylococcus aureus N315 after 14 to 16 hrs by broth dilution method; format: functional; in short: as §1
Escherichia coli [8] = experiment: Antibacterial activity against Escherichia coli W4573 assessed as inhibition of AcrAB efflux pump after 14 to 16 hrs by broth dilution method; format: functional
Escherichia coli [9] = experiment: Antibacterial activity against Escherichia coli N43 acrA mutant assessed as inhibition of AcrAB efflux pump after 14 to 16 hrs by broth dilution method; format: functional; in short: as §1
Pseudomonas aeruginosa [10] = experiment: Antibacterial activity against Pseudomonas aeruginosa F66336 after 14 to 16 hrs by broth dilution method; format: functional
Pseudomonas aeruginosa [11] = experiment: Antibacterial activity against Pseudomonas aeruginosa PAO1 after 14 to 16 hrs by broth dilution method; format: functional
Pseudomonas aeruginosa [12] = experiment: Antibacterial activity against Pseudomonas aeruginosa F4980 after 14 to 16 hrs by broth dilution method; format: functional; in short: as §1
Pseudomonas aeruginosa [13] = experiment: Antibacterial activity against Pseudomonas aeruginosa T15464 after 14 to 16 hrs by broth dilution method; format: functional; in short: as §1
Pseudomonas aeruginosa [14] = experiment: Antibacterial activity against Pseudomonas aeruginosa T2095 after 14 to 16 hrs by broth dilution method; format: functional
Pseudomonas aeruginosa [15] = experiment: Antibacterial activity against Pseudomonas aeruginosa M38100A after 14 to 16 hrs by broth dilution method; format: functional
Pseudomonas aeruginosa [16] = experiment: Antibacterial activity against Pseudomonas aeruginosa T6268 after 14 to 16 hrs by broth dilution method; format: functional
Pseudomonas aeruginosa [17] = experiment: Antibacterial activity against Pseudomonas aeruginosa H4563 after 14 to 16 hrs by broth dilution method; format: functional
Pseudomonas aeruginosa [18] = experiment: Antibacterial activity against Pseudomonas aeruginosa M22152 after 14 to 16 hrs by broth dilution method; format: functional; in short: as §1
Pseudomonas aeruginosa [19] = experiment: Antibacterial activity against Pseudomonas aeruginosa M38100B after 14 to 16 hrs by broth dilution method; format: functional
Pseudomonas aeruginosa [20] = experiment: Antibacterial activity against streptomycin-resistant Pseudomonas aeruginosa DK100 after 14 to 16 hrs by broth dilution method; format: functional; in short: as §1
Pseudomonas aeruginosa [21] = experiment: Antibacterial activity against streptomycin and gentamycin-resistant Pseudomonas aeruginosa DK101 containing oprD mutant after 14 to 16 hrs by broth dilution method; format: functional; in short: as §1
Pseudomonas aeruginosa [22] = experiment: Antibacterial activity against Pseudomonas aeruginosa DK101 containing pAU48 expressing oprD after 14 to 16 hrs by broth dilution method; format: functional

Row | SMILES | MIC (Salmonella typhimurium) | MIC (Escherichia coli [1]) | MIC (Escherichia coli [2]) | MIC (Escherichia coli [3]) | MIC (Staphylococcus aureus [5]) | MIC (Staphylococcus aureus [6]) | MIC (Staphylococcus aureus [7]) | also measured
1 | CO[C@@H]1[C@@H](OC(N)=O)[C@@H](O)[C@H](Oc2ccc3c(O)c(NC(=O)c4ccc(O)c(CC=C(C)C)c4)c(=O)oc3c2C)OC1(C)C [NOVOBIOCIN] | > 1020 µg/mL | > 1020 µg/mL | > 1020 µg/mL | 512 µg/mL |  |  |  | 
2 | CN(C)[C@@H]1C(O)=C(C(N)=O)C(=O)[C@@]2(O)C(O)=C3C(=O)c4c(O)cccc4[C@@](C)(O)[C@H]3C[C@@H]12 [TETRACYCLINE] | 2 µg/mL | 8 µg/mL | 8 µg/mL | 2 µg/mL | 0.12 µg/mL | 32 µg/mL | 0.12 µg/mL | MIC (Escherichia coli [4]): 0.5 µg/mL (≈ 1.13 µM); MIC (Escherichia coli [8]): 2 µg/mL (≈ 4.5 µM); MIC (Escherichia coli [9]): 0.5 µg/mL (≈ 1.13 µM)
3 | CN[C@@H]1[C@H](O)[C@H](NC)[C@H]2O[C@@]3(O)C(=O)C[C@@H](C)O[C@H]3O[C@@H]2[C@H]1O [SPECTINOMYCIN] | 32 µg/mL | 16 µg/mL | 16 µg/mL | 16 µg/mL |  |  |  | 
4 | NCCCNCCCCNCCCN [SPERMINE] | 2 mM | > 16 mM | 1 mM | > 16 mM | 4 mM | 4 mM | 4 mM | 
5 | CO/N=C(\C(=O)N[C@@H]1C(=O)N2C(C(=O)O)=C(COC(C)=O)CS[C@H]12)c1csc(N)n1 [CEFOTAXIME] |  |  |  |  | 0.5 µg/mL | > 1020 µg/mL | 2 µg/mL | 
6 | CC1(C)S[C@@H]2[C@H](NC(=O)[C@H](N)c3ccccc3)C(=O)N2[C@H]1C(=O)O [AMPICILLIN] | 4 µg/mL | 4 µg/mL | 8 µg/mL | 4 µg/mL | 2 µg/mL | 64 µg/mL | 128 µg/mL | 
7 | CC(C)(O/N=C(\C(=O)N[C@@H]1C(=O)N2C(C(=O)[O-])=C(C[n+]3ccccc3)CS[C@H]12)c1csc(N)n1)C(=O)O [CEFTAZIDIME] |  |  |  |  | 8 µg/mL | 512 µg/mL | 32 µg/mL | 
8 | CC1(C)S[C@@H]2[C@H](NC(=O)[C@H](N)c3ccc(O)cc3)C(=O)N2[C@H]1C(=O)O [AMOXICILLIN] |  |  |  |  | 1 µg/mL | 16 µg/mL | 16 µg/mL | 
9 | O=C(N[C@H](CO)[C@H](O)c1ccc([N+](=O)[O-])cc1)C(Cl)Cl [CHLORAMPHENICOL] | 2 µg/mL | 32 µg/mL |  | 4 µg/mL | 8 µg/mL | 8 µg/mL | 8 µg/mL | MIC (Pseudomonas aeruginosa [10]): 8 µg/mL (≈ 24.8 µM); MIC (Escherichia coli [4]): 2 µg/mL (≈ 6.19 µM); MIC (Pseudomonas aeruginosa [11]): 128 µg/mL (≈ 396 µM); MIC (Pseudomonas aeruginosa [12]): 32 µg/mL (≈ 99 µM); MIC (Pseudomonas aeruginosa [13]): 32 µg/mL (≈ 99 µM); MIC (Pseudomonas aeruginosa [14]): 32 µg/mL (≈ 99 µM); MIC (Escherichia coli [8]): 8 µg/mL (≈ 24.8 µM); MIC (Escherichia coli [9]): 2 µg/mL (≈ 6.19 µM); MIC (Pseudomonas aeruginosa [15]): 4 µg/mL (≈ 12.4 µM)
10 | CO/N=C(\C(=O)N[C@@H]1C(=O)N2C(C(=O)O)=C(CSc3nc(=O)c(O)nn3C)CS[C@H]12)c1csc(N)n1 [CEFTRIAXONE] |  |  |  |  | 2 µg/mL | > 1020 µg/mL | 4 µg/mL | 
11 | NC[C@H]1O[C@H](O[C@H]2[C@H](O)[C@@H](O[C@H]3O[C@H](CO)[C@@H](O)[C@H](N)[C@H]3O)[C@H](N)C[C@@H]2N)[C@H](O)[C@@H](O)[C@@H]1O [KANAMYCIN] | 4 µg/mL | 4 µg/mL | 2 µg/mL | 4 µg/mL |  |  |  | 
12 | CC1(C)S[C@@H]2[C@H](NC(=O)[C@H](C(=O)O)c3ccsc3)C(=O)N2[C@H]1C(=O)O [TICARCILLIN] | 4 µg/mL | 8 µg/mL | 8 µg/mL | 4 µg/mL | 1 µg/mL | 512 µg/mL | 32 µg/mL | 
13 | CC1(C)S[C@@H]2[C@H](NC(=O)[C@H](NC(=O)N3CCNC3=O)c3ccccc3)C(=O)N2[C@H]1C(=O)O [AZLOCILLIN] | 16 µg/mL | 16 µg/mL | 16 µg/mL | 8 µg/mL | 0.5 µg/mL | 16 µg/mL | 16 µg/mL | 
14 | O=C(O)c1cn(C2CC2)c2cc(N3CCNCC3)c(F)cc2c1=O [CIPROFLOXACIN] | ≤ 0.03 µg/mL | ≤ 0.03 µg/mL | ≤ 0.03 µg/mL | ≤ 0.03 µg/mL | 0.25 µg/mL | 64 µg/mL | 1 µg/mL | MIC (Pseudomonas aeruginosa [12]): 4 µg/mL (≈ 12.1 µM); MIC (Pseudomonas aeruginosa [16]): 4 µg/mL (≈ 12.1 µM); MIC (Pseudomonas aeruginosa [17]): 128 µg/mL (≈ 386 µM); MIC (Pseudomonas aeruginosa [18]): 4 µg/mL (≈ 12.1 µM); MIC (Pseudomonas aeruginosa [19]): 32 µg/mL (≈ 96.6 µM)
15 | CC[C@H]1OC(=O)[C@H](C)[C@@H](O[C@H]2C[C@@](C)(OC)[C@@H](O)[C@H](C)O2)[C@H](C)[C@@H](O[C@@H]2O[C@H](C)C[C@H](N(C)C)[C@H]2O)[C@](C)(O)C[C@@H](C)C(=O)[C@H](C)[C@@H](O)[C@]1(C)O [ERYTHROMYCIN] | 64 µg/mL | 64 µg/mL | 64 µg/mL | 64 µg/mL |  |  |  | 
16 | CCN1CCN(C(=O)N[C@@H](C(=O)N[C@@H]2C(=O)N3C(C(=O)O)=C(CSc4nnnn4C)CS[C@H]23)c2ccc(O)cc2)C(=O)C1=O [CEFOPERAZONE] |  |  |  |  | 1 µg/mL | > 1020 µg/mL | 4 µg/mL | 
17 | Cc1onc(-c2ccccc2Cl)c1C(=O)N[C@@H]1C(=O)N2[C@@H]1SC(C)(C)[C@@H]2C(=O)O [CLOXACILLIN] |  |  |  |  | 0.12 µg/mL | ≥ 512 µg/mL | 8 µg/mL | 
18 | CC(=O)OCC1=C(C(=O)O)N2C(=O)[C@@H](NC(=O)Cc3cccs3)[C@H]2SC1 [CEPHALOTHIN] |  |  |  |  | 0.5 µg/mL | 64 µg/mL | 1 µg/mL | 
19 | O=C(Cc1cccs1)N[C@@H]1C(=O)N2C(C(=O)[O-])=C(C[n+]3ccccc3)CS[C@H]12 [CEPHALORIDINE] | 0.015 µg/mL | 4 µg/mL | 8 µg/mL | 4 µg/mL | < 0.06 µg/mL | 16 µg/mL | 1 µg/mL | 
20 | CC1(C)S[C@@H]2[C@H](NC(=O)Cc3ccccc3)C(=O)N2[C@H]1C(=O)O [PENICILLIN G] | 16 µg/mL | 64 µg/mL | 64 µg/mL |  | ≤ 0.06 µg/mL | 32 µg/mL | 32 µg/mL | 
21 | CC(=O)O[C@H]1C[C@@]2(C)[C@@H](C[C@@H](O)[C@H]3[C@@]4(C)CC[C@@H](O)[C@@H](C)[C@@H]4CC[C@@]32C)/C1=C(\CCC=C(C)C)C(=O)O [FUSIDIC ACID] | > 1020 µg/mL | 1020 µg/mL | > 1020 µg/mL | 1020 µg/mL |  |  |  | 
22 | CCN1CCN(C(=O)N[C@@H](C(=O)N[C@@H]2C(=O)N3[C@@H]2SC(C)(C)[C@@H]3C(=O)O)c2ccccc2)C(=O)C1=O [PIPERACILLIN] | 4 µg/mL | 2 µg/mL | 2 µg/mL | 2 µg/mL | 0.5 µg/mL | 128 µg/mL | 32 µg/mL | 
23 | C[C@@H](O)[C@H]1C(=O)N2C(C(=O)O)=C(SCCNC=N)C[C@H]12 [IMIPENEM ANHYDROUS] |  |  |  |  |  |  |  | MIC (Pseudomonas aeruginosa [20]): 4 µg/mL (≈ 13.4 µM); MIC (Pseudomonas aeruginosa [21]): 32 µg/mL (≈ 107 µM); MIC (Pseudomonas aeruginosa [22]): 0.5 µg/mL (≈ 1.67 µM)

From ChEMBL document CHEMBL1145495, “Polyamine effects on antibiotic susceptibility in bacteria” (2007)
